The values that follow come from ChEMBL document CHEMBL4311948, “Exploring the Natural Piericidins as Anti-Renal Cell Carcinoma Agents Targeting Peroxiredoxin 1” (J Med Chem, 2019).

The test system of one experiment is 786-0. Description: Cytotoxicity against human 786-O cells assessed as reduction in cell viability measured after 72 hrs by CCK8 assay. The format is functional, cell-based. The following applies: 786-0, 72 h. The method, boiled down:
(§1)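 Cells were grown in 10% FBS medium: MEM for ACHN, RPMI1640 for OS-RC-2 and 786-O, DMEM for HK-2. They were seeded at 400–800 cells/well in 384-well plates and treated with a range of compound concentrations or solvent control, with sorafenib as positive control. After 72 h, CCK-8 absorbance was read at 450 nm in triplicate, and IC50 was taken from dose-response curves.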
Background: Tetrazolium dyes change colour on reduction, which living cells bring about.

The test system of another experiment is HK-2. Description: Cytotoxicity against human HK2 cells assessed as reduction in cell viability measured after 72 hrs by CCK8 assay. The format is cell-based. The following applies: HK-2, 72 h. In a few lines: as §1
For another experiment, the system named is OS-RC-2. Description: Cytotoxicity against human OS-RC2 cells assessed as reduction in cell viability measured after 72 hrs by CCK8 assay. The format is functional, cell-based. The settings on record: OS-RC-2, 72 h. The method, boiled down:
as §1

Experiment [1] relates to ACHN. Description: Cytotoxicity against human ACHN cells assessed as reduction in cell viability measured after 72 hrs by CCK8 assay. The format is functional, cell-based. In a few lines:
as §1

In experiment [2] the test system is ACHN. Description: Cytotoxicity against human ACHN cells harboring shPRDX1 gene assessed as reduction in cell viability measured after 72 hrs by CCK8 assay. The format is functional, cell-based. In a few lines:
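Transfectants were selected with puromycin (1 μg/mL), and knockdown was confirmed by immunoblot. Viability was read by CCK-8 after 72 h of compound exposure in 384-well plates at 400–800 cells/well in MEM with 10% FBS, and IC50 was taken from dose-response curves.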

The mark [3] stands for this setting: Homo sapiens, ACHN, 72 h, read-out: IC50.

The IC50 is the point on the concentration scale where inhibition reaches its midpoint.

As for `C/C=C(\C)[C@H](O[C@@H]1O[C@H](CO)[C@@H](O)[C@H](O)[C@H]1O)[C@H](C)/C=C(C)/C=C/C/C(C)=C/Cc1nc(OC)c(OC)c(O[C@@H]2O[C@H](CO)[C@@H](O)[C@H](O)[C@H]2O)c1C`, the half-maximal inhibitory concentration (IC50) is more than 100 µM in the experiment with 786-0, 1.1 µM in the experiment on HK-2, more than 100 µM with OS-RC-2 and 28 µM with ACHN [1].
`C/C=C(\C)[C@H](O[C@@H]1O[C@H](CO)[C@@H](O)[C@H](O)[C@H]1O)[C@H](C)/C=C(\C)[C@@H](OC)[C@@H](O)C/C(C)=C/Cc1nc(OC)c(OC)c(O)c1C`: the IC50 in the experiment with 786-0 is more than 100 µM; in the experiment on OS-RC-2, more than 100 µM; in the experiment on ACHN [1], 2.4 µM.
With `COc1nc(C/C=C(\C)C/C=C/C(C)=C/[C@@H](C)[C@@H](O[C@@H]2O[C@H](CO[C@H]3O[C@H](CO)[C@@H](O)[C@H](O)[C@H]3O)[C@@H](O)[C@H](O)[C@H]2O)/C(C)=C/CO)c(C)c(O)c1OC`, the IC50 in the experiment on 786-0 was more than 100 µM; in the experiment on HK-2 it was more than 100 µM; in the experiment with OS-RC-2, more than 100 µM; with ACHN [2] (setting [3]), 58 µM; in the experiment on ACHN [1] it was 23 µM.
`C/C=C(\C)[C@H](O[C@@H]1O[C@H](CO[C@H]2O[C@H](CO)[C@@H](O)[C@H](O)[C@H]2O)[C@@H](O)[C@H](O)[C@H]1O)[C@H](C)/C=C(C)/C=C/C/C(C)=C/Cc1nc(OC)c(OC)c(O)c1C`: the IC50 was more than 100 µM in the experiment with 786-0, more than 100 µM with HK-2, more than 100 µM in the experiment with OS-RC-2 and 21 µM with ACHN [1].
Regarding `C/C=C(\C)[C@H](O[C@@H]1O[C@H](CO)[C@@H](O)[C@H](O)[C@H]1O)[C@H](C)/C=C(C)/C=C/C/C(C)=C/Cc1nc(OC)cc(O)c1C`, the IC50 with 786-0 came out at 15 µM; in the experiment with OS-RC-2, 14 µM; in the experiment on ACHN [1] it was 3.8 µM.
The corresponding values for `COc1nc(C/C=C(\C)C/C=C/C=C/[C@@H](C)[C@@H](O[C@@H]2O[C@H](CO)[C@@H](O)[C@H](O)[C@H]2O)/C(C)=C/CO)c(C)c(O)c1OC` are 28 µM, 79 µM and 2.5 µM.
With `COc1nc(C/C=C(\C)C/C(C)=C/C(C)=C/[C@@H](C)[C@@H](O)/C(C)=C/[C@](C)(O)[C@@H](C)O)c(C)c(O)c1OC`, the IC50 with 786-0 was more than 100 µM; with HK-2, 44 µM; in the experiment on OS-RC-2 it was 5.3 µM; in the experiment on ACHN [2] (setting [3]) it was 8.2 µM; in the experiment on ACHN [1], 2.4 µM.
On to `COc1nc(C/C=C(\C)C/C=C/C(C)=C/[C@@H](C)[C@@H](O[C@@H]2O[C@H](CO)[C@@H](O)[C@H](O)[C@H]2O)/C(C)=C/CO)c(C)c(O)c1OC`, for which the IC50 in the experiment with 786-0 is more than 100 µM; with HK-2, more than 100 µM; in the experiment with OS-RC-2, more than 100 µM; in the experiment with ACHN [2] (achn), “Not Active”; with ACHN [1], 7.21 µM.
As for `C/C=C(\C)[C@H](O[C@@H]1O[C@H](CO[C@H]2O[C@H](CO)[C@H](O)[C@H](O)[C@H]2O)[C@@H](O)[C@H](O)[C@H]1O)[C@H](C)/C=C(C)/C=C/C/C(C)=C/Cc1nc(OC)c(OC)c(O)c1C`, the IC50 is more than 100 µM with 786-0; more than 100 µM in the experiment with HK-2; more than 100 µM in the experiment on OS-RC-2; 9 µM with ACHN [2] (setting [3]); 4.5 µM in the experiment on ACHN [1].
For the molecule `COc1nc(C/C=C(\C)C/C=C/C(C)=C/[C@@H](C)[C@@H](O[C@@H]2O[C@H](CO)[C@@H](O)[C@H](O)[C@H]2O)[C@@]2(C)O[C@@H]2C)c(C)c(O)c1OC`, the half-inhibitory concentration (IC50) in the experiment on 786-0 came to 19 µM; in the experiment on OS-RC-2 it was 30 µM; in the experiment with ACHN [1], 2.8 µM.
Take `C/C=C(\C)[C@H](O)[C@H](C)/C=C(C)/C=C(\C)C/C(C)=C/Cc1nc(OC)c(OC)c(O)c1C`: the IC50 amounted to 50 µM with 786-0; 45 µM with HK-2; 17 µM in the experiment with OS-RC-2; 68 µM with ACHN [2] (setting [3]); 14 µM with ACHN [1].
Turning to `C/C=C(\C)[C@H](O[C@@H]1O[C@H](CO)[C@@H](O)[C@H](O)[C@H]1O)[C@H](C)/C=C/C=C/C/C(C)=C/Cc1nc(OC)c(OC)c(O)c1C`, the half-inhibitory concentration (IC50) turned out to be 0.99 µM in the experiment with 786-0, 2.6 µM with OS-RC-2 and 0.31 µM in the experiment with ACHN [1].
As to `COc1nc(C/C=C(\C)C/C=C/C(C)=C/[C@@H](C)[C@@H](O[C@@H]2O[C@H](CO[C@H]3O[C@H](CO)[C@H](O)[C@H](O)[C@H]3O)[C@@H](O)[C@H](O)[C@H]2O)/C(C)=C/CO)c(C)c(O)c1OC`, the IC50 in the experiment on 786-0, with HK-2, with OS-RC-2 and in the experiment with ACHN [1] was more than 100 µM each time.
Turning to `C/C=C/[C@H](O)[C@H](C)/C=C(C)/C=C/C/C(C)=C/Cc1nc(OC)c(OC)c(O)c1C`, the concentration for half-maximal inhibition (IC50) in the experiment with 786-0 is more than 100 µM; in the experiment with OS-RC-2 it was 11 µM; in the experiment on ACHN [2] (setting [3]), 11 µM; with ACHN [1], 4.1 µM.
As to `COc1nc(C/C=C(\C)C/C(C)=C/C(C)=C/[C@@H](C)[C@@H](O)[C@]2(C)O[C@H]2C)c(C)c(O)c1OC`, the 50% inhibitory concentration (IC50) in the experiment with 786-0 is more than 100 µM; in the experiment on HK-2, more than 100 µM; in the experiment on OS-RC-2, 22 µM; with ACHN [2] (setting [3]) it was more than 100 µM; in the experiment with ACHN [1], more than 100 µM.
`COc1nc(C/C=C(\C)C/C(C)=C/C(C)=C/[C@@H](C)[C@@H](O)/C(C)=C/[C@@](C)(O)[C@H](C)O)c(C)c(O)c1OC`: the IC50 in the experiment with 786-0 is more than 100 µM; with HK-2, 63 µM; in the experiment on OS-RC-2, 4.1 µM; with ACHN [2] (setting [3]), 13 µM; in the experiment with ACHN [1], 3.8 µM.
Consider `C/C=C(\C)C(=O)[C@H](C)/C=C(C)/C=C/C/C(C)=C/Cc1nc(OC)c(OC)c(O)c1C`, for which the IC50 is more than 100 µM with 786-0, 22 µM with OS-RC-2, more than 100 µM in the experiment with ACHN [2] (setting [3]) and more than 100 µM in the experiment on ACHN [1].
In the case of `COc1nc(C/C=C(\C)C[C@H](O)[C@H](OC)/C(C)=C/[C@@H](C)[C@@H](O[C@@H]2O[C@H](CO)[C@@H](O)[C@H](O)[C@H]2O)/C(C)=C/CO)c(C)c(O)c1OC`, the IC50 is more than 100 µM with 786-0, more than 100 µM in the experiment with OS-RC-2 and 60 µM with ACHN [1].
